pIC50: −log10 of the molar value. The source made the active and inactive calls. No cut-off for these calls is given here.
How the values were obtained:
[1] = target: Mitogen-activated protein kinase kinase kinase kinase 5 (Homo sapiens) (UniProt Q9Y4K4); assay: Inhibition of human KHS at 0.5 uM relative to control
[2] = target: Ephrin type-A receptor 5 (Homo sapiens) (UniProt P54756); assay: Inhibition of human EPHA5 at 0.5 uM relative to control
[3] = Potency index, ratio of sorafenib GI50 to test compound GI50 for human non-small cell lung cancer cells; format: functional
Method in brief: (§1)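 GI50 is the concentration giving 50% reduction in net protein increase relative to control. Potency index is the reference-drug GI50 divided by the test-compound GI50.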

[4] = target: Fibroblast growth factor receptor 3 (Homo sapiens) (UniProt P22607); assay: Inhibition of human FGFR3 at 0.5 uM relative to control
Fibroblast growth factor receptor 3 (Homo sapiens), sequence (P22607 23-806 limits assumed): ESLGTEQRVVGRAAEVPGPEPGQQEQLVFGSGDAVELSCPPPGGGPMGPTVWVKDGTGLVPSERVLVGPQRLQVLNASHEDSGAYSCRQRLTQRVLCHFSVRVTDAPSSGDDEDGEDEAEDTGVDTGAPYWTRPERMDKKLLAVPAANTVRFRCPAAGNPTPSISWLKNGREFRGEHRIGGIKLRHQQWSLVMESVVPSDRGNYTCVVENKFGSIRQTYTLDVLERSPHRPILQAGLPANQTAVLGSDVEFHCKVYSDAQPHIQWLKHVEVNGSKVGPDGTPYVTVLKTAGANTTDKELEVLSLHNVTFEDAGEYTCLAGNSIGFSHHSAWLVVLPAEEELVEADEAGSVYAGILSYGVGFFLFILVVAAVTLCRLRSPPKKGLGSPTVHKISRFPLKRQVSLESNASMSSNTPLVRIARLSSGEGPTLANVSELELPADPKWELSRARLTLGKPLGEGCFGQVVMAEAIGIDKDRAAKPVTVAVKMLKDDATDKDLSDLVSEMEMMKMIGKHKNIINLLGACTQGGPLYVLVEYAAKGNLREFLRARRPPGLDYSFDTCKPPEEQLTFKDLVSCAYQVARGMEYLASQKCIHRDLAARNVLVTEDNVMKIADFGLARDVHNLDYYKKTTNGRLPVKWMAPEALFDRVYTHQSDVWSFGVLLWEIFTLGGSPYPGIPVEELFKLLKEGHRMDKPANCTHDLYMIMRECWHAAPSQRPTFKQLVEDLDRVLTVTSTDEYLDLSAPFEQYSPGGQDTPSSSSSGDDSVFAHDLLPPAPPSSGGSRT

Melanoma cell = assay: Potency index, ratio of sunitinib GI50 to test compound GI50 for human melanoma cells; format: functional; method in brief: as §1
[5] = target: Fibroblast growth factor receptor 2 (Homo sapiens) (UniProt P21802); assay: Inhibition of human FGFR2 at 0.5 uM relative to control
Fibroblast growth factor receptor 2 (Homo sapiens), sequence (P21802 22-821 limits assumed): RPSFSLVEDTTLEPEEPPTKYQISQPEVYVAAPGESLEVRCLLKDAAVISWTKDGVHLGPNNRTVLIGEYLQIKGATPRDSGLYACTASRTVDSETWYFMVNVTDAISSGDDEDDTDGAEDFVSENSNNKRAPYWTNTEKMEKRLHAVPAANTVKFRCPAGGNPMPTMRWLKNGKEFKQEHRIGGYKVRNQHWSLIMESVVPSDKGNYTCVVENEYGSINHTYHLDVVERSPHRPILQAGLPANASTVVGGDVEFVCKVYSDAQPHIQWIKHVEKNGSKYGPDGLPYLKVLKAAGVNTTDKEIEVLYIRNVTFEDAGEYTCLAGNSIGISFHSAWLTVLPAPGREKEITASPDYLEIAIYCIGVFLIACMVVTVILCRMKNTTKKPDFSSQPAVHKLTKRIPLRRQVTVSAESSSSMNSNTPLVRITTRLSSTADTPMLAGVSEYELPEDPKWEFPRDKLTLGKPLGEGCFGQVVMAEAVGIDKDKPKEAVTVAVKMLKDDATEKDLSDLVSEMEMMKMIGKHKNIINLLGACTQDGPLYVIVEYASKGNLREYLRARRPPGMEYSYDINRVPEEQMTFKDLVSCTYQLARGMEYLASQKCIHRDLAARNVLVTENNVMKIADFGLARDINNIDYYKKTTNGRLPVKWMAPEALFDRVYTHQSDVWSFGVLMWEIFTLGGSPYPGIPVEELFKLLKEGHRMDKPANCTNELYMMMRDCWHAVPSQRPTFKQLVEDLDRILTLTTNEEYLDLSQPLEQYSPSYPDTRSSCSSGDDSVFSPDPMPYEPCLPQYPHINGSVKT

MOLT-4 = assay: Cytotoxicity against human MOLT4 cells after 48 hrs by SRB assay; format: functional; settings: MOLT-4, 48 h
Method in brief: (§2)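 NCI-60 panel; cells grown in RPMI 1640 with 5% FBS and 2 mM L-glutamine, plated at 5000–40 000 cells/well by doubling time, preincubated 24 h (37 °C, 5% CO2). Drug added at five concentrations, 1-log steps from 10−4 to 10−8 M, for 48 h. Fixed with TCA, stained with 0.4% SRB, absorbance read at 515 nm. Percent growth computed against time-zero and untreated controls; GI50, TGI and LC50 derived.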

CCRF-CEM = assay: Cytotoxicity against human CCRF-CEM cells after 48 hrs by SRB assay; format: functional; method in brief: as §2
RPMI-8226 = assay: Cytotoxicity against human RPMI8226 cells after 48 hrs by SRB assay; format: functional; settings: RPMI-8226, 48 h; method in brief: as §2
SR = assay: Cytotoxicity against human SR cells after 48 hrs by SRB assay; format: functional; method in brief: as §2
SK-MEL-5 = assay: Cytotoxicity against human SK-MEL-5 cells after 48 hrs by SRB assay; format: functional; settings: SK-MEL-5, 48 h; method in brief: as §2
[6] = target: T1, Vascular endothelial growth factor receptor 2 (Homo sapiens, UniProt P35968); settings: at 10 µM
T1 sequence (P35968 whole entry): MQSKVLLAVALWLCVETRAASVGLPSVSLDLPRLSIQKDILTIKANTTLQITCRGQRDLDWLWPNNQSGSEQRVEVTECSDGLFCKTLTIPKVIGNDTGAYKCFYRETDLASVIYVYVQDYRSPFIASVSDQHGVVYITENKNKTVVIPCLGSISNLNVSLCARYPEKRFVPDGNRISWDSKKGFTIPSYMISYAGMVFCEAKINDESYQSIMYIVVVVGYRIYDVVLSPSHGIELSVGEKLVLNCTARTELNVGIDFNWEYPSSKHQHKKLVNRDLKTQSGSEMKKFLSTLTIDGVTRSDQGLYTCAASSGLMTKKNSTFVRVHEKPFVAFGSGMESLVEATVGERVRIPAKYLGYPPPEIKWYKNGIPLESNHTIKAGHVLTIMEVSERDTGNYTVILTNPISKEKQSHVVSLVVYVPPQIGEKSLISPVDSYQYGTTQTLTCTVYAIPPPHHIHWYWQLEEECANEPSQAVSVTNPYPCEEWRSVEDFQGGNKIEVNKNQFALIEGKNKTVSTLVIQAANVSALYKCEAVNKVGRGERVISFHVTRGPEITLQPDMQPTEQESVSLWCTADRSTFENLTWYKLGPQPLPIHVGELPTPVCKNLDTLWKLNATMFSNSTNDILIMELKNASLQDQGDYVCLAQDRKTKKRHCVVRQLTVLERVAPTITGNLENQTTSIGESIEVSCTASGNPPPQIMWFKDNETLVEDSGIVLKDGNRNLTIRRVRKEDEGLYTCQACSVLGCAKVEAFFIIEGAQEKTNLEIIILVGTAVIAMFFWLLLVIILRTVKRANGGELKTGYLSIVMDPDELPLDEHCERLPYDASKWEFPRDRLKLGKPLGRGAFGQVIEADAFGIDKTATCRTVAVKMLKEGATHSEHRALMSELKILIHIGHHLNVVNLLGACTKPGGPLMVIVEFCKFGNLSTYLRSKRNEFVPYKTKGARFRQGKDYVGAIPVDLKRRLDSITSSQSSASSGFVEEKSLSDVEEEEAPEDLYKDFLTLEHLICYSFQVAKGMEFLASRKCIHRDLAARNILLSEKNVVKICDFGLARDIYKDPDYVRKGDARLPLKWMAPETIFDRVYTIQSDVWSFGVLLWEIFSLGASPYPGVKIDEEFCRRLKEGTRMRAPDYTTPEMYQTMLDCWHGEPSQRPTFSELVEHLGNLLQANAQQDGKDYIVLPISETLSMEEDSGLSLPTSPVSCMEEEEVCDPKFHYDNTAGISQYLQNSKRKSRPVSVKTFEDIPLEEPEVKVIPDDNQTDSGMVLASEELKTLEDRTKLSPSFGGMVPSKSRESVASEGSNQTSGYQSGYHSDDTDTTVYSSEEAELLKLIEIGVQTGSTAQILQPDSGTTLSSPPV

[7] = target: Tyrosine-protein kinase HCK (Homo sapiens) (UniProt P08631); assay: Inhibition of human HCK at 0.5 uM relative to control
Tyrosine-protein kinase HCK (Homo sapiens), sequence (P08631 2-526 limits assumed): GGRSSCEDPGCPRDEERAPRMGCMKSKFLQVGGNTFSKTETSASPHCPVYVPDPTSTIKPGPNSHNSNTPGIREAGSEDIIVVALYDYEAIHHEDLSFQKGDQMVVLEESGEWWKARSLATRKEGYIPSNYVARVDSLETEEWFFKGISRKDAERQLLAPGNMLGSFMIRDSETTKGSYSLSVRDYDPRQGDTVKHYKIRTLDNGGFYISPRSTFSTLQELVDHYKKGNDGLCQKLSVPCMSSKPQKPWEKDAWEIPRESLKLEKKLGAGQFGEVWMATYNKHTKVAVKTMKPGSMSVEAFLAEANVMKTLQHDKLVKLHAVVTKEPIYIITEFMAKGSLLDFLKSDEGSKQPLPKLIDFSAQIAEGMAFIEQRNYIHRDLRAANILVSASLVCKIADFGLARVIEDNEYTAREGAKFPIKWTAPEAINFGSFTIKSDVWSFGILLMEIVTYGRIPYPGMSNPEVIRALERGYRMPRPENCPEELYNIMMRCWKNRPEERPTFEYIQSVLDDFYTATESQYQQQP

HUVEC = assay: Growth inhibition of HUVEC at 10 uM after 72 hrs by CellTiter-Glo assay relative to control; format: functional; settings: Homo sapiens, read-out: GI
Method in brief: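 Cells in exponential phase seeded at 2000–4000 cells/well, then exposed 72 h at 37 °C, 5% CO2 with 0.1% final DMSO. Single-point screen at 10 μM final. […] Read-out was CellTiter-Glo luminescence.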

BT-549 = assay: Cytotoxicity against human BT549 cells after 48 hrs by SRB assay; format: functional; settings: BT-549, 48 h; method in brief: as §2
[8] = Potency index, ratio of sorafenib TGI to test compound TGI for human renal cancer cells; format: functional, Renal cancer cell
[9] = Potency index, ratio of sorafenib GI50 to test compound GI50 for human renal cancer cells; format: functional, Renal cancer cell; method in brief: as §1
M14 = assay: Cytotoxicity against human M14 cells after 48 hrs by SRB assay; format: functional; settings: M14, 48 h; method in brief: as §2
[10] = Potency index, ratio of sorafenib GI50 to test compound GI50 for human prostate cancer cells; format: functional, Prostate cancer cell; method in brief: as §1
NCI-H322M = assay: Cytotoxicity against human NCI-H322M cells after 48 hrs by SRB assay; format: functional; method in brief: as §2
[11] = Potency index, ratio of sunitinib GI50 to test compound GI50 for human CNS cancer cells; format: functional, CNS cancer cell; method in brief: as §1
NCI/ADR-RES [12] = assay: Potency index, ratio of sunitinib GI50 to test compound GI50 for human NCI-ADR-RES cells; format: functional; method in brief: as §1
[13] = Potency index, ratio of sorafenib GI50 to test compound GI50 for human breast cancer cells; format: functional, Breast cancer cell; method in brief: as §1
U-251 = assay: Cytotoxicity against human U251 cells after 48 hrs by SRB assay; format: functional; settings: U-251, 48 h
Method in brief: (§3)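 NCI-60 panel, five doses at 1-log steps from 10−4 to 10−8 M. Cells grown in RPMI 1640 with 5% FBS and 2 mM L-glutamine, seeded at 5000–40 000 cells/well and preincubated 24 h. Tz plates were TCA-fixed at drug addition. Drug exposure 48 h at 37 °C, then TCA fixation, 0.4% SRB stain and absorbance at 515 nm. GI50 taken from percent growth relative to Tz and control.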

HOP-92 = assay: Cytotoxicity against human HOP92 cells after 48 hrs by SRB assay; format: functional; settings: HOP-92, 48 h; method in brief: as §2
[14] = Potency index, ratio of test compound LC50 to sunitinib LC50 for human renal cancer cells; format: functional, Renal cancer cell
TK-10 = assay: Cytotoxicity against human TK10 cells after 48 hrs by SRB assay; format: functional; settings: TK-10, 48 h; method in brief: as §3
Homo sapiens = species: Homo sapiens; assay: Inhibition of human PDGFR at 0.5 uM relative to control
UACC-257 = assay: Cytotoxicity against human UACC257 cells after 48 hrs by SRB assay; format: functional; settings: UACC-257, 48 h; method in brief: as §3
NCI/ADR-RES [15] = assay: Potency index, ratio of sorafenib GI50 to test compound GI50 for human NCI-ADR-RES cells; format: functional; method in brief: as §1
OVCAR-3 = assay: Cytotoxicity against human OVCAR3 cells after 48 hrs by SRB assay; format: functional; settings: OVCAR-3, 48 h; method in brief: as §2
[16] = target: T1, Vascular endothelial growth factor receptor 2
SK-OV-3 = assay: Cytotoxicity against human SKOV3 cells after 48 hrs by SRB assay; format: functional; settings: SK-OV-3, 48 h; method in brief: as §2
MDA-MB-231 = assay: Cytotoxicity against human MDA-MB-231 cells after 48 hrs by SRB assay; format: functional; settings: MDA-MB-231, 48 h; method in brief: as §2
[17] = read-out: LC50 (the source's name)

Ephrin type-A receptor 5 (Homo sapiens), sequence (P54756 whole entry): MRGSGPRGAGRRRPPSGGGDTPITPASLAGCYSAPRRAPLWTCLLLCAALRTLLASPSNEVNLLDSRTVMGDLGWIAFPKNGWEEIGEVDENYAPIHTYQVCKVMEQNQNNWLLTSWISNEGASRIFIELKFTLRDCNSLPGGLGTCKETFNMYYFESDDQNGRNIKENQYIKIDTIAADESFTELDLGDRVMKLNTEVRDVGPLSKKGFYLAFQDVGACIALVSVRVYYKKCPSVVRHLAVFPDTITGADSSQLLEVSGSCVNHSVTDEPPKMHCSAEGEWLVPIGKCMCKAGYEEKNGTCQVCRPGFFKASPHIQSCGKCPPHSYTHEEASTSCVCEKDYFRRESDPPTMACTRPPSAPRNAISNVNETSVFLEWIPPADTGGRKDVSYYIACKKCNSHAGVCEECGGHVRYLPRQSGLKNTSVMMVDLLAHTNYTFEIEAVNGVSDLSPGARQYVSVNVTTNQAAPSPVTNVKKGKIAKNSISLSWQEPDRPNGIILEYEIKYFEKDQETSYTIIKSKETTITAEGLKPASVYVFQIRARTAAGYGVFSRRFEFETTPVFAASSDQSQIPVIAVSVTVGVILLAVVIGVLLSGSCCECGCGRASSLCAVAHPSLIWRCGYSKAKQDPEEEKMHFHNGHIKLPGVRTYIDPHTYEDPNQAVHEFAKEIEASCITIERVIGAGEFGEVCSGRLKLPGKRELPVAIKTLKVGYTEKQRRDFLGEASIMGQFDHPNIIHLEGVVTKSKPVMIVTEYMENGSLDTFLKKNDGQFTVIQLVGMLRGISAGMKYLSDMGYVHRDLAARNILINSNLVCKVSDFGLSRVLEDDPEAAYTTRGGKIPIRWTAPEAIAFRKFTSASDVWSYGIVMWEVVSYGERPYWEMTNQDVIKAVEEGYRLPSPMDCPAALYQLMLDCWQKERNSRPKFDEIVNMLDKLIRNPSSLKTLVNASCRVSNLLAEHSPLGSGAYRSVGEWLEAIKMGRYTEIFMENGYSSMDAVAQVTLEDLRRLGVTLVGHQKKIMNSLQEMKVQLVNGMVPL

In the case of COc1cc2ncnc(Oc3ccc(NC(=O)Nc4ccc(CN5CCOCC5)c(C(F)(F)F)c4)c4ccccc34)c2cc1OC, the inhibition [1] was “Active”, the inhibition [2] was “Active” and the RatioGI50 [3] was 3.9 - 9.5. The inhibition [4] was > 96%, the RatioGI50 (Melanoma cell) was 1.1 - 3.7 and the inhibition [5] was > 96%. For the same compound, the GI50 (MOLT-4) was 0.19 µM, the TGI (MOLT-4) was 1.82 µM and the CC50 (MOLT-4; [17]) was > 100 µM. The GI50 (CCRF-CEM) was 1.17 µM, the TGI (CCRF-CEM) was 40.7 µM and the CC50 (CCRF-CEM; [17]) was > 100 µM. For the same compound, the GI50 (RPMI-8226) was 0.39 µM, the TGI (RPMI-8226) was 2.95 µM and the CC50 (RPMI-8226; [17]) was > 100 µM. The GI50 (SR) was 0.69 µM, the TGI (SR) was 5.37 µM and the CC50 (SR; [17]) was > 100 µM. For the same compound, the GI50 (SK-MEL-5) was 0.45 µM, the TGI (SK-MEL-5) was 2.69 µM and the CC50 (SK-MEL-5; [17]) was 17 µM. The inhibition [6] was 97.8%, the inhibition [7] was “Active” and the inhibition of growth at 10 µM (HUVEC) was 97.1%. For the same compound, the GI50 (BT-549) was 1.15 µM, the TGI (BT-549) was 7.41 µM and the CC50 (BT-549; [17]) was 34.7 µM. It also gave a Ratio [8] of 3.2, a RatioGI50 [9] of 9.5 and a GI50 (M14) of 0.95 µM. For the same compound, the TGI (M14) was 4.57 µM, the CC50 (M14; [17]) was 26.9 µM and the RatioGI50 [10] was 1.6. For the same compound, the GI50 (NCI-H322M) was 0.56 µM, the TGI (NCI-H322M) was 15.1 µM and the CC50 (NCI-H322M; [17]) was 93.3 µM. For the same compound, the RatioGI50 [11] was 1.1 - 3.7, the RatioGI50 (NCI/ADR-RES [12]) was 6.9 and the RatioGI50 [13] was 3.9 - 9.5. It also gave a GI50 (U-251) of 1.05 µM, a TGI (U-251) of 3.98 µM and a CC50 (U-251; [17]) of 27.5 µM. The GI50 (HOP-92) was 0.32 µM, the TGI (HOP-92) was 7.76 µM and the CC50 (HOP-92; [17]) was 91.2 µM. It also gave a RatioLC50 [14] of 1.3, a GI50 (TK-10) of 0.38 µM and a TGI (TK-10) of 5.89 µM. For the same compound, the CC50 (TK-10; [17]) was 35.5 µM, the inhibition (Homo sapiens) was “Active” and the GI50 (UACC-257) was 0.79 µM. It also gave a TGI (UACC-257) of 3.98 µM, a CC50 (UACC-257; [17]) of 47.9 µM and a RatioGI50 (NCI/ADR-RES [15]) of 3.3. It also gave a GI50 (OVCAR-3) of 1 µM, a TGI (OVCAR-3) of 9.55 µM and a CC50 (OVCAR-3; [17]) of 42.7 µM. The pIC50 [16] was 7.48, the GI50 (SK-OV-3) was 0.23 µM and the TGI (SK-OV-3) was 0.95 µM. The CC50 (SK-OV-3; [17]) was 37.1 µM, the GI50 (MDA-MB-231) was 1.15 µM and the TGI (MDA-MB-231) was 7.94 µM. For the same compound, the CC50 (MDA-MB-231; [17]) was 42.7 µM.

— ChEMBL document CHEMBL4028913, “Discovery of Novel Potent VEGFR-2 Inhibitors Exerting Significant Antiproliferative Activity against Cancer Cell Lines” (J Med Chem, 2018)
